Here are results for 40 molecules from ChEMBL document CHEMBL1914334, “Discovery and characterization of potent and selective 4-oxo-4-(5-(5-phenyl-1,2,4-oxadiazol-3-yl)indolin-1-yl)butanoic acids as S1P₁ agonists” (Bioorg Med Chem Lett, 2011).

pEC50: −log10 of the molar value. The source made the active and inactive calls. The rule behind the calls is not given here. A value given as a limit tells only on which side of the number the result lay.

System in one series: not listed separately
In words: Half life in human. It counts as ADME, organism-based. The following applies: in vivo.
By half-life is commonly meant how long it takes for the measured level to halve. Higher therefore signals slow decline. As for `CCCCCCCCc1ccc(CCC(N)(CO)CO)cc1.Cl` [FINGOLIMOD HYDROCHLORIDE], the half-life was 144 h.

In another series the target is T1, Sphingosine 1-phosphate receptor 1 (Homo sapiens, UniProt P21453). In words: Agonist activity at human S1P1 receptor. It is filed as functional.
T1 sequence (P21453 whole entry): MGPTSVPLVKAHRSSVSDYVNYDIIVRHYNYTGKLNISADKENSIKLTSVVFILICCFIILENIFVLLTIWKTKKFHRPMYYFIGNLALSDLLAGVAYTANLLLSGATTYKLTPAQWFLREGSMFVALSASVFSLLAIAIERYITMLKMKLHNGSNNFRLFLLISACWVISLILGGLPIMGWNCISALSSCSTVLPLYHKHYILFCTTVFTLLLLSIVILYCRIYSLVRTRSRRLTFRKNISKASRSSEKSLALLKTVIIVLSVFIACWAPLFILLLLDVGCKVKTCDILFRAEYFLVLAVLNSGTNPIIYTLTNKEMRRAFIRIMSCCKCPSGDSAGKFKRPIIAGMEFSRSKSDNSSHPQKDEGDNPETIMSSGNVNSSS
Settings: not given
In outline:
(§1)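 Human S1P₁ cAMP HTRF read-out; each EC₅₀ is the mean of three or more replicates.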
A word on the pEC50: it is −log10 of the EC50, conventionally taken in molar units. As for `C=CCN(c1ccccc1)S(=O)(=O)c1cc(Cl)cc(Cl)c1`, the pEC50 is 8.17.

The molecule `CCN(c1ccc2[nH]ncc2c1)S(=O)(=O)c1cc(C(F)(F)F)cc(C(F)(F)F)c1` gave a pEC50 of 6.43.

Turning to `FC(F)(F)c1cc(-c2nc(-c3ccc4[nH]ncc4c3)no2)cc(C(F)(F)F)c1`, the pEC50 is 8.03.

The subject of the next series is Mus musculus. Put plainly: Immunomodulatory activity BALB/C mouse assessed as induction of lymphopenia at 1 mg/kg, po after 5 hrs. Also on record: dose 1 mg/kg. It is filed as functional, organism-based.
Settings: not given
Summed up: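 Male BALB/c mice were given a single oral dose of 1.0 mg/kg or vehicle (0.5% methylcellulose). Blood lymphocytes were counted at one time point, 5 h post-dose, with n = 6 per dose group (mean ± SD). Lowering was judged relative to the vehicle group.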
With `O=C(O)CCc1nc2cc(-c3noc(-c4cc(C(F)(F)F)cc(C(F)(F)F)c4)n3)ccc2[nH]1`, the outcome was inactive.

The next series has as its target T1, Sphingosine 1-phosphate receptor 1. Put plainly: Agonist activity at human S1P1 receptor expressed in HEK293 cells assessed as inhibition of forskolin-stimulated cAMP production after 1 hr by HTRF assay. It is filed as functional, cell-based.
Settings: not given
Summed up: as §1
(In general: Cyclic AMP is a second messenger, typically raised through Gs and lowered through Gi signalling.)
As for `FC(F)(F)c1cc(-c2nc(-c3ccc4c(c3)CCN4)no2)cc(C(F)(F)F)c1`, the pEC50 was 7.43.

For the molecule `O=C(O)CCC(=O)n1ccc2cc(-c3noc(-c4cc(C(F)(F)F)cc(C(F)(F)F)c4)n3)ccc21`, the pEC50 was 7.39.

As for `O=C(O)CCCCn1cc2cc(-c3noc(-c4cc(C(F)(F)F)cc(C(F)(F)F)c4)n3)ccc2n1`, the pEC50 is 8.38.

In the case of `O=C(O)CCC(=O)N1CCc2cc(-c3noc(-c4ccc(Cl)c(OC(F)(F)F)c4)n3)ccc21`, the negative-log EC50 (pEC50) is 8.28.

As for `O=C(O)CCC(=O)N1CCc2cc(-c3noc(-c4ccc(C5CCCC5)c(Cl)c4)n3)ccc21`, the pEC50 is 9.09.

On to `O=C(O)COc1ccc2c(c1)CCN(c1noc(-c3cc(C(F)(F)F)cc(C(F)(F)F)c3)n1)C2`, for which the pEC50 is 7.27.

Take `O=C(O)CCCn1ncc2cc(-c3noc(-c4cc(C(F)(F)F)cc(C(F)(F)F)c4)n3)ccc21`: the negative-log EC50 (pEC50) is 8.31.

Consider `N[C@@H](CC(=O)N1CCc2cc(-c3noc(-c4cc(C(F)(F)F)cc(C(F)(F)F)c4)n3)ccc21)C(=O)O`, for which the pEC50 was 8.79.

`O=C(O)CCc1nc2cc(-c3noc(-c4cc(C(F)(F)F)cc(C(F)(F)F)c4)n3)ccc2[nH]1`: the pEC50 was 8.92.

In the case of `CC[C@H](C)Oc1ccc(-c2nc(-c3ccc4c(c3)CCN4C(=O)CCC(=O)O)no2)cc1Cl`, the pEC50 was 7.35.

Take `O=C(O)CC(=O)N1CCc2cc(-c3noc(-c4cc(C(F)(F)F)cc(C(F)(F)F)c4)n3)ccc21`: the pEC50 was 6.99.

For `FC(F)(F)c1cc(-c2nc(N3CCc4[nH]ncc4C3)no2)cc(C(F)(F)F)c1`, the pEC50 is 7.62.

For the molecule `O=C(O)CCC(=O)N1CCc2cc(-c3noc(-c4ccc(-c5cccs5)c(C(F)(F)F)c4)n3)ccc21`, the pEC50 was 8.89.

As for `COc1ccc(-c2nc(-c3ccc4c(c3)CCN4C(=O)CCC(=O)O)no2)cc1C#N`, the pEC50 is 8.20.

Turning to `COc1cc(C#N)cc(-c2nc(-c3ccc4c(c3)CCN4C(=O)CCC(=O)O)no2)c1`, the pEC50 was 7.99.

Take `COc1cc(-c2nc(-c3ccc4c(c3)CCN4C(=O)CCC(=O)O)no2)ccc1OC(F)F`: the pEC50 is 8.82.

For the molecule `O=C(O)CCCn1ncc2c1CCN(c1noc(-c3cc(C(F)(F)F)cc(C(F)(F)F)c3)n1)C2`, the pEC50 is 6.43.

Consider `CCc1ccc(-c2nc(-c3ccc4c(c3)CCN4C(=O)CCC(=O)O)no2)cc1S(C)(=O)=O`, for which the pEC50 is 7.42.

Regarding `O=C(O)CCCC(=O)N1CCc2cc(-c3noc(-c4cc(C(F)(F)F)cc(C(F)(F)F)c4)n3)ccc21`, the pEC50 is 8.18.

Regarding `CCOC(=O)CCn1ncc2cc(-c3noc(-c4cc(C(F)(F)F)cc(C(F)(F)F)c4)n3)ccc21`, the pEC50 is less than 7.00.

For the molecule `O=C(O)CCN1CCc2cc(-c3noc(-c4cc(C(F)(F)F)cc(C(F)(F)F)c4)n3)ccc21`, the pEC50 is 8.21.

As to `CCc1ccc(-c2nc(-c3ccc4c(c3)CCN4C(=O)CCC(=O)O)no2)cc1C(F)(F)F`, the pEC50 is 8.57.

On to `FC(F)(F)c1cc(-c2nc(N3CCc4[nH]cnc4C3)no2)cc(C(F)(F)F)c1`, for which the pEC50 is 6.39.

For the molecule `O=C(O)CCC(=O)N1CCc2cc(-c3noc(-c4ccc(OC(F)(F)F)cc4)n3)ccc21`, the pEC50 was 7.17.

For the molecule `N#Cc1cc(-c2nc(-c3ccc4c(c3)CCN4C(=O)CCC(=O)O)no2)ccc1OC1CCCC1`, the pEC50 is 7.74.

Consider `FC(F)(F)c1cc(-c2nc(-c3ccc4[nH]ccc4c3)no2)cc(C(F)(F)F)c1`, for which the pEC50 is 7.12.

With `FC(F)(F)c1cc(-c2nc(-c3ccc4[nH]cnc4c3)no2)cc(C(F)(F)F)c1`, the negative-log EC50 (pEC50) is 8.37.

In the case of `COc1ccc2c(c1)CCN(c1noc(-c3cc(C(F)(F)F)cc(C(F)(F)F)c3)n1)C2`, the pEC50 is 9.00.

With `FC(F)(F)c1cc(-c2nc(-c3ccc4[nH]ncc4c3)no2)cc(C(F)(F)F)c1`, the negative logarithm of the EC50 (pEC50) was 8.14.

On to `COc1ccc(-c2nc(-c3ccc4c(c3)CCN4C(=O)CCC(=O)O)no2)cc1Cl`, for which the pEC50 is 7.96.

Regarding `CC(C)Oc1ccc(-c2nc(-c3ccc4c(c3)CCN4C(=O)CCC(=O)O)no2)cc1Br`, the pEC50 was 8.40.

Take `CC(C)Oc1ccc(-c2nc(-c3ccc4c(c3)CCN4C(=O)CCC(=O)O)no2)cc1C#N`: the pEC50 is 8.96.

With `COc1ccc(-c2nc(-c3ccc4c(c3)CCN4C(=O)CCC(=O)O)no2)cc1C(F)(F)F`, the negative logarithm of the EC50 (pEC50) is 7.96.

In the case of `COc1ccc(-c2nc(-c3ccc4c(c3)CCN4C(=O)CCC(=O)O)no2)cc1C`, the pEC50 is 7.74.

As to `COc1ccc(-c2nc(-c3ccc4c(c3)CCN4C(=O)CCC(=O)O)no2)cc1OC(F)(F)F`, the pEC50 is 9.00.

Regarding `O=C(O)CCn1ncc2cc(-c3noc(-c4cc(C(F)(F)F)cc(C(F)(F)F)c4)n3)ccc21`, the pEC50 is 8.01.

Regarding `COC(=O)CCCCn1cc2cc(-c3noc(-c4cc(C(F)(F)F)cc(C(F)(F)F)c4)n3)ccc2n1`, the pEC50 is 6.53.

System in the next series: not listed separately
Put plainly: Aqueous solubility of the compound. It is filed as physicochemical. The conditions noted are these: buffer.
Broadly, the solubility is the dissolved amount per volume that the medium holds. `N[C@@H](CC(=O)N1CCc2cc(-c3noc(-c4cc(C(F)(F)F)cc(C(F)(F)F)c4)n3)ccc21)C(=O)O` showed a solubility of less than 10 µg/mL.

The target in the next series is T1, Sphingosine 1-phosphate receptor 1. In words: Agonist activity at recombinant human S1P1 receptor expressed in HEK293 cells after 2 hrs by beta-arrestin assay. It is filed as functional, cell-based.
Settings: not given
Regarding `CC(C)Oc1ccc(-c2nc(-c3ccc4c(c3)CCN4C(=O)CCC(=O)O)no2)cc1C#N`, the pEC50 was 8.17.

The test system of another series is Mus musculus. Put plainly: Immunomodulatory activity BALB/C mouse assessed as induction of lymphopenia at 0.3 to 3 mg/kg, po after 8 hrs. It counts as functional, organism-based.
Settings: not given
Summed up: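 Male BALB/c mice were dosed orally at 0.3, 1.0 or 3.0 mg/kg, or with vehicle (0.5% methylcellulose in water). Blood lymphocytes were followed over time post-dose (mean ± SD). Observed values were fitted with an indirect PK/PD model.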
Regarding `CC(C)Oc1ccc(-c2nc(-c3ccc4c(c3)CCN4C(=O)CCC(=O)O)no2)cc1C#N`, the result was Active.
